Data: ChEMBL document CHEMBL1122031, “(+/-)-4-Aryl-4,5-dihydro-3H-1,3-benzodiazepines. 2. Nuclear-substituted analogues of (+/-)-4,5-dihydro-2,3-dimethyl-4-phenyl-3H-1,3-benzodiazepine and (+/-)-4,5-dihydro-2-ethyl-3-methyl-4-phenyl-3H-1,3-benzodiazepine as potential antidepressant agents” (1982)

Experiments:
Type in all cases: functional
[1] = test system: Mus musculus; experiment: Compound, administered intraperitoneally and was evaluated for inhibition of pentylenetetrazole (PTZ)-induced lethality in mice; details: ip
[2] = test system: Mus musculus; experiment: Compound, administered perorally and was evaluated for prevention of amphetamine aggregation toxicity in mice; details: po
[3] = test system: Mus musculus; experiment: Evaluated for antidepressant activity by inhibition of tetrabenazine-induced ptosis (TBZ) in mice by ip administration
Summary of the method: (§1)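 Mice dosed with the compound and scored for prevention of tetrabenazine-induced ptosis. ED₅₀ was derived by linear regression analysis and reported with 95% confidence limits.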

[4] = species: Mus musculus; experiment: Evaluated for prevention of amphetamine aggregation toxicity in mice,
[5] = species: Mus musculus; experiment: Inhibition of pentylenetetrazole (PTZ)-induced lethality in mice
[6] = test system: Mus musculus; experiment: Inhibition of tetrabenazine-induced ptosis (TBZ) in mice by peroral administration; details: po; summary of the method: as §1
[7] = test system: Rattus norvegicus; experiment: Compound, administered intraperitoneally and was evaluated for potentiation of the 5-hydroxytryptophan-induced behavioral syndrome in pargyline pretreated rats; details: ip

SMILES | ED50 [1] [mg/kg] | ED50 [2] [mg/kg] | ED50 [3] [mg/kg] | ED50 [4] [mg/kg] | ED50 ([5]; Mus musculus, read-out: ED50) [mg/kg] | ED50 [6] [mg/kg] | ED50 [7] [mg/kg] | ED50 [5] [mg/kg]
CCC1=Nc2ccccc2CC(c2ccc(OC)c(OC)c2)N1C (centres undefined) | > 40 | > 20 | 8.2 |  |  |  |  | 
CC1=Nc2ccccc2CC(c2ccccc2F)N1C (centres undefined) |  |  |  | > 20 | > 40 | 7.6 | > 10 | 
CC1=Nc2ccccc2CC(c2ccccc2)N1C (centres undefined) [DAZEPINIL] |  |  |  | > 20 | > 40 | 2.1 | > 10 | 
CCC1=Nc2ccccc2CC(c2ccccc2Cl)N1C (centres undefined) |  |  |  |  |  | 4.1 |  | 
CC1=Nc2ccccc2CC(c2ccc(C)cc2)N1C (centres undefined) |  |  |  | > 20 | > 40 | 5.2 | > 10 | 
CC1=Nc2ccc(Cl)cc2CC(c2ccccc2)N1C (centres undefined) |  |  | ≥ 20 | > 20 | > 40 |  |  | 
CC1=Nc2ccccc2CC(c2ccc(Cl)cc2)N1C (centres undefined) |  |  |  | > 20 | > 40 | 0.52 | > 10 | 
CCC1=Nc2ccccc2CC(c2ccc(C)cc2)N1C (centres undefined) |  |  |  | > 20 | > 40 | 6.1 | > 10 | 
CCC1=Nc2ccccc2CC(c2ccc(Cl)cc2)N1C (centres undefined) |  |  | < 5 |  | > 20 |  |  | 
CC1=Nc2ccc(Cl)cc2CC(c2ccccc2F)N1C (centres undefined) |  |  | > 20 | > 20 | > 40 |  |  | 
COc1ccc(C2Cc3ccccc3N=C(C)N2C)cc1 (centres undefined) | > 40 | > 20 |  |  |  | 19.8 |  | 
CC1=Nc2ccccc2CC(c2ccccc2Cl)N1C (centres undefined) |  |  | > 5 | > 20 | > 40 |  |  | 
CCC1=Nc2ccccc2CC(c2ccc(OC)cc2)N1C (centres undefined) | > 40 | > 20 |  |  |  | 2.8 |  | 
CN(C)CCC=C1c2ccccc2CCc2ccccc21 [AMITRIPTYLINE] |  |  |  |  |  | 1.9 |  | 
CCC1=Nc2ccc(Cl)cc2CC(c2ccccc2F)N1C (centres undefined) |  |  | > 20 |  | > 40 |  |  | >20
CC1=Nc2ccccc2CC(c2ccccc2C)N1C (centres undefined) |  |  |  | > 20 | > 40 | 5.5 |  | 
CCC1=Nc2ccccc2CC(c2ccccc2F)N1C (centres undefined) |  |  |  | > 20 | > 40 | 7 |  | 
CCC1=Nc2ccccc2CC(c2ccccc2)N1C (centres undefined) |  |  |  | > 20 | > 40 | 1.6 | > 10 | 
CCC1=Nc2ccc(Cl)cc2CC(c2ccccc2)N1C (centres undefined) |  |  | ~20 |  | > 20 |  |  | >40
COc1ccc(C2Cc3ccccc3N=C(C)N2C)cc1OC (centres undefined) | > 40 | > 20 |  |  |  | 5 |  | 
CC1=Nc2ccccc2CC(c2ccc(F)cc2)N1C (centres undefined) |  |  |  | > 20 | > 40 | 3.6 | > 10 | 
CCC1=Nc2ccccc2CC(c2ccc(F)cc2)N1C (centres undefined) |  |  |  |  |  | 8.4 |  | 
CCC1=Nc2ccccc2CC(c2ccccc2C)N1C (centres undefined) |  |  |  |  | > 40 | 3.1 |  | >20
